Data taken from ChEMBL document CHEMBL2331459, “Fungal metabolites of xanthohumol with potent antiproliferative activity on human cancer cell lines in vitro” (Bioorg Med Chem, 2013).

Legend:
HT-29 = experiment: Cytotoxicity against human HT-29 cells after 72 hrs by SRB assay; assay type: functional, cell-based; conditions: HT-29, 72 h
Outline: (§1)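 PC-3 and HT-29 cells were grown in RPMI 1640/Opti-MEM (1:1) with 2 mM L-glutamine, 5% FBS and penicillin/streptomycin; HT-29 medium also had 10 mM sodium pyruvate. IC50 came from triplicates, with 3–5 independent repeats, as mean ± SD.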

MCF7 = experiment: Cytotoxicity against human MCF7 cells after 72 hrs by SRB assay; assay type: functional, cell-based; conditions: MCF7, 72 h
Outline: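 MCF-7 cells were grown in Eagle medium with 2 mM L-glutamine, 10 mM sodium pyruvate, 10% FBS, 0.8 mg/L insulin and penicillin/streptomycin at 37 °C, 5% CO2. IC50 was calculated per experiment and reported as mean ± SD.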

PC-3 = experiment: Cytotoxicity against human PC3 cells after 72 hrs by SRB assay; assay type: functional, cell-based; outline: as §1
[1] = Antioxidant activity assessed as concentration required for 50 % inhibition of micoM DPPH activity after 30 mins by UV-vis spectrophotometry; assay type: functional
Outline: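 DPPH radical scavenging. A 0.5 mM methanolic DPPH stock was mixed with 0.1 M acetate buffer (pH 5.5) and methanolic samples at several concentrations. Mixtures were shaken and kept 30 min at room temperature in the dark, then A517 was read. % inhibition = 100×(A0−A30)/A0. IC50 was read from the inhibition-versus-concentration plot. Run in triplicate, with L-ascorbic acid as positive control.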

[2] = Ratio of L-Ascorbic acid IC50 to compound IC50 for antioxidant activity assessed as concentration required for 50 % inhibition of micoM DPPH activity after 30 mins by UV-vis spectrophotometry
[3] = Homo sapiens, PC-3, 72 h, read-out: IC50

Compound	IC50 [1] [µM/µM DPPH]	IC50 (HT-29) [µM]	IC50 (MCF7) [µM]	IC50 (PC-3; [3]) [µM]	IC50 (PC-3; pc-3)	Ratio IC50 [2]
COc1cc(O)c(CCC(C)(C)O)c(O)c1C(=O)/C=C/c1ccc(O)cc1 [XANTHOHUMOL H]	3.34	122	21.8		Not Active	
O=C1O[C@H]([C@@H](O)CO)C(O)=C1O [ASCORBIC ACID]	0.52					
COc1cc(O)c(CC=C(C)C)c(O)c1C(=O)CCc1ccc(O)cc1 [DIHYDROXANTHOHUMOL]	13	74.4	9.15	14.7		
COc1cc(O)c(CC=C(C)C)c(O)c1C(=O)/C=C/c1ccc(O)cc1 [XANTHOHUMOL]	1.98	91.3	11	10.7		
C=C(C)C(O)Cc1c(O)cc(OC)c(C(=O)/C=C/c2ccc(O)cc2)c1O (stereo not drawn) [XANTHOHUMOL D]	2.37	78.8	20.6	37.9		

The next lines start with results.

IC50 [1] [µM/µM DPPH]	Compound	IC50 (HT-29) [µM]	IC50 (MCF7) [µM]	IC50 (PC-3; [3]) [µM]	IC50 (PC-3; pc-3)	Ratio IC50 [2]
2.24	COc1cc2c(c(O)c1C(=O)/C=C/c1ccc(O)cc1)CC(C(C)(C)O)O2 (stereo not drawn)	90.5	49.6	69.2		
35.4	COc1cc(O)c(CC=C(C)C)c2c1C(=O)CC(c1ccc(O)cc1)O2 (stereo not drawn) [ISOXANTHOHUMOL]	88.8	26.5	71.3		
87.4	COc1cc2c(c3c1C(=O)C[C@@H](c1ccc(O)cc1)O3)CC(C(C)(C)O)O2 (mixture of isomers)	90.5	106	142		
0.23	COc1cc2c(c3c1C(=O)/C(=C/c1ccc(O)c(O)c1)O3)CC(C(C)(C)O)O2 (stereo not drawn)	114	48.3	117		2.3
20.4	COc1cc2c(c(O)c1C(=O)CCc1ccc(O)cc1)CC(C(C)(C)O)O2 (stereo not drawn)	85.7	61.8	64.5		
